Key:
[1] = system: HL-60; assay: Compound was evaluated for inhibition of human HL-60 cell growth at 1 (uM) at 72 hr; format: functional
Summary of the method: (§1)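 HL-60 cells exposed to compound for up to 72 h. Viable cells counted by trypan blue exclusion, with percent growth inhibition read at 1 μM after 24, 48 or 72 h.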

[2] = system: HL-60; assay: Median-effective concentration for inhibition of human HL-60 cell growth at 72 h; format: functional; settings: HL-60, 72 h, read-out: ED50 (the source's name)
Summary of the method: (§2)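 HL-60 cells exposed to five concentrations of each compound for up to 72 h, with viable cells counted by trypan blue exclusion. ED50 at 24, 48 or 72 h derived by median-effect equation and plot. Where dose-effect curves were shallow, values were assigned with < or << marks.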

[3] = system: HL-60; assay: Median-effective concentration for inhibition of human HL-60 cell growth at 48 h; format: functional; settings: HL-60, 48 h, read-out: ED50 (the source's name); summary of the method: as §2
[4] = target: T1, Dihydrofolate reductase (Mus musculus, UniProt P00375); assay: Inhibitory activity against dihydrofolate reductase (DHFR) of L-1210 cells; format: cell-based
T1 sequence (P00375 whole entry): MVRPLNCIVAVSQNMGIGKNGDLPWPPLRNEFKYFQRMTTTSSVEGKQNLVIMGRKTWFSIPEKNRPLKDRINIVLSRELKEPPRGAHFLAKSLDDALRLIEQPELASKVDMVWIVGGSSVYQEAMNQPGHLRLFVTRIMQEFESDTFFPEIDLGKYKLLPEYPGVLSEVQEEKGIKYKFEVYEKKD

[5] = system: HL-60; assay: Median-effective concentration for inhibition of human HL-60 cell growth at 24 h; format: functional; settings: HL-60, 24 h, read-out: ED50 (the source's name); summary of the method: as §2
[6] = system: HL-60; assay: Compound was evaluated for inhibition of human HL-60 cell growth at 1 (uM) at 48 hr; format: functional; summary of the method: as §1
[7] = system: L1210; assay: Inhibition of cell growth of murine L-1210 cells; format: functional, cell-based; settings: Mus musculus
[8] = system: HL-60; assay: Compound was evaluated for inhibition of human HL-60 cell growth at 1 (uM) at 24 hr; format: functional; summary of the method: as §1
[9] = system: HL-60; assay: Inhibition of [6-3H]-dUrd incorporation into DNA in HL-60 cells; format: functional; settings: Homo sapiens, read-out: ED50 (the source's name)
Summary of the method: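 HL-60 cells preincubated with compound for 40 min, then given [6-3H]dUrd (0.05 μM, 1 μCi/mL) for 30 min at 37 °C, and label incorporated into DNA measured. Five compound concentrations were used, with ED50 from the median-effect equation and plot. For shallow curves, values were given as < or <<.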

| EC50 [2] | EC50 [3] | Ki [4] | EC50 [5] | IC50 [7] | EC50 [9] | SMILES | Inhibition [1] | Inhibition [6] | Inhibition [8] |
| --- | --- | --- | --- | --- | --- | --- | --- | --- | --- |
|  |  | > 4 pM |  | 18.9 µM |  | Cc1c(CNc2ccc(C(=O)NC(CCC(=O)O)C(=O)O)cc2)c(-c2ccccc2)nc2nc(N)nc(N)c12 (stereo unspecified) |  |  |  |
|  |  | > 4 pM |  | 16.9 µM |  | Nc1nc(N)c2cc(CNc3ccc(C(=O)NC(CCC(=O)O)C(=O)O)cc3)c(-c3ccccc3)nc2n1 (stereo unspecified) |  |  |  |
|  |  | > 4 pM |  | 18.9 µM |  | Cc1nc2nc(N)nc(N)c2c(-c2ccccc2)c1CNc1ccc(C(=O)NC(CCC(=O)O)C(=O)O)cc1 (stereo unspecified) |  |  |  |

Further lines, the compound ahead of its results:

| SMILES | EC50 [2] | EC50 [3] | Ki [4] | EC50 [5] | IC50 [7] | EC50 [9] | Inhibition [1] | Inhibition [6] | Inhibition [8] |
| --- | --- | --- | --- | --- | --- | --- | --- | --- | --- |
| Cc1nc2nc(N)nc(N)c2c(C)c1CNc1ccc(C(=O)NC(CCC(=O)O)C(=O)O)cc1 (stereo unspecified) | 0.59 µM | 8.2 µM | 2.01 pM | 42 µM | 0.125 µM | 568 µM | 50.8% | 19.8% | 10.3% |
| Nc1nc(N)c2cc(CNc3ccc(C(=O)NC(CCC(=O)O)C(=O)O)cc3)cnc2n1 (stereo unspecified) |  |  |  |  | 0.02 µM |  |  |  |  |
| CN(Cc1cnc2nc(N)nc(N)c2n1)c1ccc(C(=O)N[C@@H](CCC(=O)O)C(=O)O)cc1 [METHOTREXATE] | < 0.05 µM | < 0.05 µM |  | 609 µM | 0.0045 µM | 0.1 µM | 87.7% | 64% | 34.2% |
| Cc1c(CNc2ccc(C(=O)NC(CCC(=O)O)C(=O)O)cc2)cnc2nc(N)nc(N)c12 (stereo unspecified) | < 0.001 µM | 0.15 µM |  | 2290 µM | 0.00011 µM | < 4 µM | 92.2% | 61.1% | 25.2% |
| Cc1nc2nc(N)nc(N)c2cc1CNc1ccc(C(=O)NC(CCC(=O)O)C(=O)O)cc1 (stereo unspecified) | 0.011 µM | 2 µM | > 4 pM | 144 µM | 0.08 µM | 123 µM | 77.6% | 32.5% | 4.7% |
